In ChEMBL document CHEMBL1140548, “Synthesis, antibacterial activity, and quantitative structure-activity relationships of new (Z)-2-(nitroimidazolylmethylene)-3(2H)-benzofuranone derivatives” (2007):
Converted amounts (≈) assume the structure as drawn.

Tests used:
Type in all cases: functional
[1] = system: Staphylococcus epidermidis; assay: Antimicrobial activity against Staphylococcus epidermidis ATCC 12228
Summary of the method: (§1)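 Agar-dilution assay run in vitro on a panel of Gram-positive and Gram-negative bacteria, with amoxicillin as the reference drug. The MIC was taken as the minimal inhibitory concentration.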

Staphylococcus aureus [2] = assay: Antimicrobial activity against Staphylococcus aureus ATCC 6538p; summary of the method: as §1
Klebsiella pneumoniae [3] = assay: Antimicrobial activity against Klebsiella pneumoniae ATCC 10031; summary of the method: as §1
Bacillus subtilis [4] = assay: Antimicrobial activity against Bacillus subtilis ATCC 6633; summary of the method: as §1
Staphylococcus aureus [5] = assay: Antimicrobial activity against methicillin-resistant Staphylococcus aureus isolate
Summary of the method: (§2)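 In vitro conventional agar-dilution assay against a panel of Gram-positive and Gram-negative bacteria. Read-out is the minimal inhibitory concentration (MIC), with amoxicillin as the reference drug.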

Klebsiella pneumoniae [6] = assay: Antimicrobial activity against Klebsiella pneumoniae ATCC 10031 in presence of 0.1% butylated hydroxytoluene
Bacillus subtilis [7] = assay: Antimicrobial activity against Bacillus subtilis ATCC 6633 in presence of 0.1% butylated hydroxytoluene
[8] = system: Staphylococcus epidermidis; assay: Antimicrobial activity against Staphylococcus epidermidis ATCC 12228 in presence of 0.1% butylated hydroxytoluene
Staphylococcus aureus [9] = assay: Antimicrobial activity against Staphylococcus aureus ATCC 6538p in presence of 0.1% butylated hydroxytoluene; summary of the method: as §2
Staphylococcus aureus [10] = assay: Antimicrobial activity against methicillin-resistant Staphylococcus aureus isolate in presence of 0.1% butylated hydroxytoluene; summary of the method: as §2

| SMILES | MIC [1] [µg/mL] | MIC (Staphylococcus aureus [2]) [µg/mL] | MIC (Klebsiella pneumoniae [3]) [µg/mL] | MIC (Bacillus subtilis [4]) [µg/mL] | MIC (Staphylococcus aureus [5]) [µg/mL] | MIC (Klebsiella pneumoniae [6]) [µg/mL] | MIC (Bacillus subtilis [7]) [µg/mL] | MIC [8] [µg/mL] | MIC (Staphylococcus aureus [9]) [µg/mL] | MIC (Staphylococcus aureus [10]) [µg/mL] |
| --- | --- | --- | --- | --- | --- | --- | --- | --- | --- | --- |
| Cc1cccc2c1O/C(=C\c1c([N+](=O)[O-])ncn1C)C2=O | > 100 | > 100 | > 100 | > 100 | > 100 |  |  |  |  |  |
| COc1ccc2c(c1)O/C(=C\c1ncc([N+](=O)[O-])n1C)C2=O | 1.56 (≈ 5.18 µM) | 1.56 (≈ 5.18 µM) | 0.39 (≈ 1.29 µM) | 0.78 (≈ 2.59 µM) | 1.56 (≈ 5.18 µM) |  |  |  |  |  |
| Cn1c([N+](=O)[O-])cnc1/C=C1\Oc2c(Cl)cccc2C1=O | 3.12 (≈ 10.2 µM) | 3.12 (≈ 10.2 µM) | 1.56 (≈ 5.1 µM) | 3.12 (≈ 10.2 µM) | 3.12 (≈ 10.2 µM) |  |  |  |  |  |
| Cc1ccc2c(c1)C(=O)/C(=C/c1c([N+](=O)[O-])ncn1C)O2 | > 100 | > 100 | > 100 | > 100 | > 100 |  |  |  |  |  |
| Cn1cnc([N+](=O)[O-])c1/C=C1\Oc2ccc(Br)cc2C1=O | > 100 | > 100 | > 100 | > 100 | > 100 |  |  |  |  |  |
| COc1ccc2c(c1)C(=O)/C(=C/c1ncc([N+](=O)[O-])n1C)O2 | 3.12 (≈ 10.4 µM) | 3.12 (≈ 10.4 µM) | 0.39 (≈ 1.29 µM) | 0.78 (≈ 2.59 µM) | 3.12 (≈ 10.4 µM) |  |  |  |  |  |
| Cn1c([N+](=O)[O-])cnc1/C=C1\Oc2ccc(I)cc2C1=O | > 100 | > 100 | 50 (≈ 126 µM) | > 100 | > 100 |  |  |  |  |  |
| COc1ccc2c(c1)C(=O)/C(=C/c1c([N+](=O)[O-])ncn1C)O2 | > 100 | > 100 | 6.25 (≈ 20.7 µM) | > 100 | > 100 |  |  |  |  |  |
| Cn1c([N+](=O)[O-])cnc1/C=C1\Cc2ccccc2C1=O | > 100 | > 100 | 0.2 (≈ 0.743 µM) | > 100 | > 100 |  |  |  |  |  |
| Cn1c([N+](=O)[O-])cnc1C=C1C(=O)c2ccccc2C1=O | 50 (≈ 177 µM) | 100 (≈ 353 µM) | > 100 | 50 (≈ 177 µM) | 100 (≈ 353 µM) |  |  |  |  |  |
| Cc1ccc2c(c1)O/C(=C\c1c([N+](=O)[O-])ncn1C)C2=O | > 100 | > 100 | > 100 | > 100 | > 100 |  |  |  |  |  |
| Cn1cnc([N+](=O)[O-])c1/C=C1\Oc2ccc(I)cc2C1=O | > 100 | > 100 | > 100 | > 100 | > 100 |  |  |  |  |  |
| COc1ccc2c(c1OC)O/C(=C\c1ncc([N+](=O)[O-])n1C)C2=O | 0.39 (≈ 1.18 µM) | 0.78 (≈ 2.35 µM) | 0.2 (≈ 0.604 µM) | 0.39 (≈ 1.18 µM) | 0.78 (≈ 2.35 µM) |  |  |  |  |  |
| Cn1c([N+](=O)[O-])cnc1/C=C1\Oc2cc(O)ccc2C1=O |  |  |  |  |  | 3.12 | 6.25 | 6.25 | 12.5 | 12.5 |
| Cn1cnc([N+](=O)[O-])c1/C=C1\Oc2ccc(Cl)cc2C1=O | > 100 | > 100 | > 100 | > 100 | > 100 |  |  |  |  |  |
| CC1(C)S[C@@H]2[C@H](NC(=O)[C@H](N)c3ccc(O)cc3)C(=O)N2[C@H]1C(=O)O [AMOXICILLIN] | 0.195 (≈ 0.534 µM) | 0.195 (≈ 0.534 µM) | > 100 | 12.5 (≈ 34.2 µM) | 12.5 (≈ 34.2 µM) |  |  |  |  |  |
